This note sets out measurements from PubChem BioAssay.

Activity calls are given as the source filed them. Cut-off read from the data, not from the text of the source, unless noted: active = inhibition above about 31%; inactive = the rest.

Test [1] deals with Pantothenate synthetase (Mycobacterium tuberculosis (strain ATCC 25618 / H37Rv)) (UniProt P9WIL5). Put plainly: Coupled enzyme confirmation of inhibitors against recombinant Mtb PanC (AID 375; call rule not given here;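 note: 0% = full reaction with vehicle and 100% = no enzyme background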). To be noted: coupled enzyme assay; at 10 µM, stronger effect = higher value.
Chain of Pantothenate synthetase (Mycobacterium tuberculosis (strain ATCC 25618 / H37Rv)) (P9WIL5 whole entry, looked up): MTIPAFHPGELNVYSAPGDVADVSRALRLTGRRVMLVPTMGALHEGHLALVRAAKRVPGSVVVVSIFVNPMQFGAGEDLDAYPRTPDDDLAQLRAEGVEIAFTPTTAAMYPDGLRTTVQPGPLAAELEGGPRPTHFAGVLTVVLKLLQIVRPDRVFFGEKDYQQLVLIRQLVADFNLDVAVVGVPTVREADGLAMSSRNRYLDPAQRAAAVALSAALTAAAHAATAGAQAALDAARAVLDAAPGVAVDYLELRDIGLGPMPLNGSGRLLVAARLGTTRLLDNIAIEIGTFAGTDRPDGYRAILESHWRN
Test [2] is described as follows: reduced viability of SK-BR-3 breast cancer cells – cell-based, 24 h, human, pilot screen (AID 572;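 active = viability at or below 10% of carrier control in both of two separate runs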;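 note: compound exposure lasted between 18 and 24 h rather than exactly 24 h; 100% = carrier-treated control wells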). To be noted: SK-BR-3 viability, CellTiter-Glo luminescence, at 10 µM, stronger effect = lower value. (In general: ATP-based viability assays read luminescence as a measure of living cells.)
A short description of test [3]: HUVEC growth inhibition – cell-based, human, primary screen (AID 575;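 active = viability at or below 30% in both replicate assays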;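 note: 100% = median of untreated cell wells with 0.1% DMSO on each plate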). To be noted: HUVEC proliferation, CellTiter-Glo luminescence, 72 h; at 10 µM; stronger effect = lower value. The essentials:
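Material: primary human umbilical vein endothelial cells / Schedule: 72 h exposure, 37 °C, 5% CO2, 30 min RT equilibration / Signal: ATP-based CellTiter-Glo luminescent read / Read-out basis: percent of median DMSO-control luminescence / Control set: 32 DMSO-only cell-control wells (high), 32 MePR drug-control wells (low) per plate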

The nature of test [4]: H69AR cell proliferation blockers – human, duplicate replicates, primary screen (AID 580;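 active = viability at or under a set limit in both replicates, limit being median viability minus 3 SD, cut at about 48% in these data, passing the limit was not always enough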;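 note: 100% = mean luminescence of untreated wells and 0% = no signal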). To be noted: H69AR lung tumor cells viability, ATP luminescence, 72 h; at 10 µM; stronger effect = lower value.
A short description of test [5]: MRP1 drug-resistance reversers in H69AR cells – cell-based, doxorubicin co-treatment, pilot screen (AID 601;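 active = viability loss from added drug above about 55%, and viability with drug at most 40%, in both replicates, limit read from the data, passing the limit was not always enough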). To be noted: CellTiter-Glo, 72 h, at 10 µM; for differential viability (reversal): stronger effect = higher value.
A short description of test [6]: yeast transport mutant growth inhibition pilot in 384-well plates, post-Golgi transport modulator project (AID 636). To be noted: absorbance 615 nm, about 18 h, stronger effect = higher value.
Test [7] can be described thus: growth suppression of yeast trafficking mutant, preliminary HTS, modulators of trafficking downstream of Golgi apparatus project, 1536-format plate, OD 615 nm (AID 637; in the data active = inhibition above about 30%). To be noted: yeast transport mutant growth, absorbance 615 nm, 18 h; stronger effect = higher value.
The mark [8] stands for this setting: H69AR cells + 2 uM doxorubicin, measured here: viability with 2 uM doxorubicin, stronger effect = lower value.
Where [9] appears, read: H69AR cells, compound alone cytotoxicity.

As to `CCOc1cccc(N2C(=O)CC(=O)NC2=O)c1`, the inhibition (in general, the relative decrease from the control value, in per cent) in test [1] was 0% (inactive); in test [6], -2.6% (inactive); in test [7], -8.55% (inactive). The viability (as a rule, a read-out of living cells in per cent, often relative to untreated cells) was 124% (inactive) in test [2]; 107% (inactive) in test [3]; 94.5% (inactive) in test [4]; 96.8% in test [5] (setting [8]); 94.5% in test [5] (setting [9]). Besides, in test [5] (H69AR cells + 2 uM doxorubicin), the differential viability (reversal) is -2.27% (inactive).

Consider `O=C(Cn1ncc2c3ccccc3n(Cc3ccc(F)cc3)c2c1=O)N1CCC2(CC1)OCCO2`, for which the inhibition was 7% (inactive) in test [1], -5.41% (inactive) in test [6] and -2.55% (inactive) in test [7]. Moreover, the viability is 86% (inactive) in test [2]; 96% (inactive) in test [3]; 89.2% (inactive) in test [4]; 98.4% in test [5] (setting [8]); 89.2% in test [5] (setting [9]). For the same compound, the differential viability (reversal) in test [5] (H69AR cells + 2 uM doxorubicin) is -9.23% (inactive).

For `CC(CCc1ccccc1)NC(C)C(O)c1ccc(O)cc1` (centres undefined), the inhibition in test [1] was 4% (inactive); in test [6] it was -0.26% (inactive); in test [7], -3% (inactive). The viability is 87% (inactive) in test [2]; 87.5% (inactive) in test [3]; 97.2% (inactive) in test [4]; 95.5% in test [5] (setting [8]); 97.2% in test [5] (setting [9]). Besides, in test [5] (H69AR cells + 2 uM doxorubicin), the differential viability (reversal) was 1.7% (inactive).

`CC(=NCCCN1CCOCC1)c1c(O)n(-c2ccccc2C)c(=O)[nH]c1=O`: the inhibition in test [1] is 0% (inactive); in test [6] it was -0.14% (inactive); in test [7], -5% (inactive). The viability in test [2] was 100% (inactive); in test [3] it was 91.3% (inactive); in test [4], 92.2% (inactive); in test [5] (setting [8]) it was 87%; in test [5] (setting [9]) it was 92.2%. Besides, in test [5] (H69AR cells + 2 uM doxorubicin), the differential viability (reversal) was 5.16% (inactive).

With `CC[C@@H](CO)NC(=O)[C@@H]1C=C2c3cccc4c3c(cn4C)C[C@H]2N(C)C1`, the inhibition in test [1] is 7% (inactive); in test [6], 1.17% (inactive); in test [7], -2% (inactive). Also, the viability in test [2] was 147% (inactive); in test [3], 96.8% (inactive); in test [4] it was 95.4% (inactive); in test [5] (setting [8]), 96.6%; in test [5] (setting [9]) it was 95.4%. Moreover, the differential viability (reversal) in test [5] (H69AR cells + 2 uM doxorubicin) was -1.17% (inactive).

As to `CNCCc1c[nH]c2ccccc12`, the inhibition is 0% (inactive) in test [1], -0.39% (inactive) in test [6] and 12% (inactive) in test [7]. For the same compound, the viability was 127% (inactive) in test [2]; 85.9% (inactive) in test [3]; 84.5% (inactive) in test [4]; 105% in test [5] (setting [8]); 84.5% in test [5] (setting [9]). For the same compound, in test [5] (H69AR cells + 2 uM doxorubicin), the differential viability (reversal) was -20.1% (inactive).

In the case of `CC1=NOC2(C)Nc3ncnn3C(c3ccccc3)C12` (centres undefined), the inhibition is 0% (inactive) in test [1], -6.03% (inactive) in test [6] and 7.9% (inactive) in test [7]. The viability was 118% (inactive) in test [2]; 93% (inactive) in test [3]; 94.5% (inactive) in test [4]; 97.5% in test [5] (setting [8]); 94.5% in test [5] (setting [9]). Further, in test [5] (H69AR cells + 2 uM doxorubicin), the differential viability (reversal) was -3.04% (inactive).

Regarding `CC(NC(C)(C)C)C(=O)c1cccc(Cl)c1` (centres undefined), the inhibition is 0% (inactive) in test [1], -1.17% (inactive) in test [6] and 1.67% (inactive) in test [7]. The viability in test [2] was 87% (inactive); in test [3], 74.8% (inactive); in test [4], 99.5% (inactive); in test [5] (setting [8]), 95.5%; in test [5] (setting [9]) it was 99.5%. In test [5] (H69AR cells + 2 uM doxorubicin), the differential viability (reversal) is 4.02% (inactive).

Regarding `COC(=O)C1C2c3ccccc3OC1(C)N=c1s/c(=C/c3cnn(C)c3C)c(=O)n12` (centres undefined), the inhibition in test [1] was 7% (inactive); in test [6], -0.81% (inactive); in test [7] it was 8.18% (inactive). Moreover, the viability in test [2] is 98% (inactive); in test [3] it was 83.4% (inactive); in test [4], 91.8% (inactive); in test [5] (setting [8]) it was 88.8%; in test [5] (setting [9]), 91.8%. Moreover, the differential viability (reversal) in test [5] (H69AR cells + 2 uM doxorubicin) was 2.92% (inactive).

Regarding `CN(C)[C@@H]1C(=O)C(C(N)=O)=C(O)[C@@]2(O)C(=O)C3=C(O)c4c(O)cccc4[C@@](C)(O)[C@H]3[C@H](O)[C@@H]12`, the inhibition in test [1] was 3% (inactive); in test [6], 0.52% (inactive); in test [7], 1.17% (inactive). Moreover, the viability in test [2] was 115% (inactive); in test [3], 101% (inactive); in test [4], 103% (inactive); in test [5] (setting [8]) it was 101%; in test [5] (setting [9]), 103%. Moreover, in test [5] (H69AR cells + 2 uM doxorubicin), the differential viability (reversal) is 2.03% (inactive).

Take `CCOC(=O)c1cc2c(cn1)[nH]c1ccccc12`: the inhibition is 6% (inactive) in test [1], -0.91% (inactive) in test [6] and -3.17% (inactive) in test [7]. Besides, the viability was 122% (inactive) in test [2]; 89.3% (inactive) in test [3]; 88% (inactive) in test [4]; 84.8% in test [5] (setting [8]); 88% in test [5] (setting [9]). The differential viability (reversal) in test [5] (H69AR cells + 2 uM doxorubicin) is 3.16% (inactive).

`NCC1(CC(=O)O)CCCCC1`: the inhibition is 3% (inactive) in test [1], -1.17% (inactive) in test [6] and 2% (inactive) in test [7]. Further, the viability was 105% (inactive) in test [2]; 101% (inactive) in test [3]; 96.8% (inactive) in test [4]; 88.9% in test [5] (setting [8]); 96.8% in test [5] (setting [9]). Further, the differential viability (reversal) in test [5] (H69AR cells + 2 uM doxorubicin) is 7.93% (inactive).

As to `CC(C)[C@H]1C(=O)N2CCC[C@H]2[C@]2(O)O[C@](NC(=O)[C@@H]3C=C4c5cccc6[nH]cc(c56)C[C@H]4N(C)C3)(C(C)C)C(=O)N12`, the inhibition in test [1] is 5% (inactive); in test [6], -0.78% (inactive); in test [7], 7.17% (inactive). Besides, the viability in test [2] was 104% (inactive); in test [3] it was 86.4% (inactive); in test [4], 104% (inactive); in test [5] (setting [8]), 103%; in test [5] (setting [9]) it was 104%. The differential viability (reversal) in test [5] (H69AR cells + 2 uM doxorubicin) is 0.81% (inactive).

For the compound `CC(C)[C@@]1(NC(=O)[C@@H]2C[C@@H]3c4cccc5[nH]cc(c45)C[C@H]3N(C)C2)O[C@@]2(O)[C@@H]3CCCN3C(=O)[C@H](Cc3ccccc3)N2C1=O`, the results for the inhibition in test [1], in test [6] and in test [7] were 4% (inactive), -1.56% (inactive) and -1.67% (inactive), respectively. The viability is 111% (inactive) in test [2]; 4.38% (active) in test [3]; 73.8% (inactive) in test [4]; 77.3% in test [5] (setting [8]); 73.8% in test [5] (setting [9]). Also, in test [5] (H69AR cells + 2 uM doxorubicin), the differential viability (reversal) is -3.47% (inactive).

`N=C(N)c1c(O)n(C2CCCCC2)c(=O)n(C2CCCCC2)c1=O`: the figures for the inhibition in test [1], in test [6] and in test [7] were 0% (inactive), -9.32% (inactive) and 7.14% (inactive), respectively. The viability is 2.35% (active) in test [3], 2.02% (active) in test [4], 1.86% in test [5] (setting [8]) and 2.02% in test [5] (setting [9]). Besides, the differential viability (reversal) in test [5] (H69AR cells + 2 uM doxorubicin) was 0.155% (inactive).

For the compound `Cc1ccc2c(c1)[C@@H]1CN(C)CC[C@@H]1N2C(=O)Nc1cccc(C(F)(F)F)c1`, the values for the inhibition in test [1], in test [6] and in test [7] were 9% (inactive), 1.45% (inactive) and 1.15% (inactive), respectively. Further, the viability is 69.9% (inactive) in test [4], 78.1% in test [5] (setting [8]) and 69.9% in test [5] (setting [9]). In addition, the differential viability (reversal) in test [5] (H69AR cells + 2 uM doxorubicin) was -8.21% (inactive).

Turning to `O=C(CN1CCN(Cc2cccc(Cl)c2)C1=O)N1CCC2(CC1)OCCO2`, the inhibition in test [1] was 2% (inactive); in test [6], -3.12% (inactive); in test [7] it was -2.7% (inactive). Moreover, the viability in test [3] is 87.6% (inactive); in test [4], 89.5% (inactive); in test [5] (setting [8]) it was 91.7%; in test [5] (setting [9]), 89.5%. The differential viability (reversal) in test [5] (H69AR cells + 2 uM doxorubicin) was -2.12% (inactive).
